The subject of one test is SK-N-SH. The test is described as follows: Cytotoxicity against human SK-N-SH cells after 48 hrs by SRB assay. Type of test: functional. The method, boiled down:
(§1)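 Compounds tested at […], triplicate wells, 48 h continuous exposure. SRB staining (0.4% in 1% acetic acid, 20 min RT), dye eluted with 10 mM trizma base, absorbance 540 nm (690 nm reference). GI50 from net-growth formula; experiments repeated three times.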

The next test has as its system A549. Nature of the test: Cytotoxicity against human A549 cells after 48 hrs by SRB assay. Type of test: functional. Summed up:
as §1

Calls of active or inactive are those of the source. The calls are words filed in the database; no cut-off is given here.

Take `C=C1CC[C@@H](O)C(C)(C)[C@@H]1CCC(C)=CCOc1ccc2ccc(=O)oc2c1` (mixture of isomers): in the test on SK-N-SH, the GI50 result is “inactive” and the LC50 entry is “inactive”. In the test with A549 (A549, 48 h), this compound yielded a concentration for 50% growth inhibition (GI50) of 25 µM and a median lethal concentration (LC50) of 46 µM.
In the case of `C=C1CC[C@H](O)C(C)(C)[C@@H]1CCC(C)=CCOc1ccc2ccc(=O)oc2c1` (mixture of isomers), in the test on SK-N-SH, the GI50 entry is “inactive” and the LC50 entry was “inactive”. Also, in the test on A549, the GI50 entry was “inactive” and the LC50 result was “inactive”.
As to `C=C1CC[C@H](O)C(C)(C)[C@@H]1CC/C(C)=C/CO` (racemic), in the test on SK-N-SH, the GI50 result was “inactive” and the LC50 result is “inactive”. Also, in the test with A549, the GI50 entry was “inactive” and the LC50 result was “inactive”.
For `COC(=O)Nc1nc2cc(C(=O)c3cccs3)ccc2[nH]1` [NOCODAZOLE], the GI50 worked out at 0.65 µM with SK-N-SH and 0.5 µM in the test on A549 (A549, 48 h).

The record behind these values is ChEMBL document CHEMBL1158641, “Total synthesis of (+/-)-elegansidiol, (+/-)-farnesiferol B, and (+/-)-farnesiferol D” (2010).
